Assay results from ChEMBL document CHEMBL4184183, “Novel sulfenamides and sulfonamides based on pyridazinone and pyridazine scaffolds as CB1 receptor ligand antagonists” (Bioorg Med Chem, 2018).
Calls of active or inactive are those of the source. No cut-off for these calls is given here.

Legend:
Cannabinoid receptor 2 [1] = target: T1, Cannabinoid receptor 2 (Homo sapiens, UniProt P34972); assay: Displacement of [3H]CP,55-940 from recombinant human CB2 receptor expressed in HEK293 EBNA cell membranes after 90 mins by microbeta scintillation counting method
T1 sequence (P34972 whole entry): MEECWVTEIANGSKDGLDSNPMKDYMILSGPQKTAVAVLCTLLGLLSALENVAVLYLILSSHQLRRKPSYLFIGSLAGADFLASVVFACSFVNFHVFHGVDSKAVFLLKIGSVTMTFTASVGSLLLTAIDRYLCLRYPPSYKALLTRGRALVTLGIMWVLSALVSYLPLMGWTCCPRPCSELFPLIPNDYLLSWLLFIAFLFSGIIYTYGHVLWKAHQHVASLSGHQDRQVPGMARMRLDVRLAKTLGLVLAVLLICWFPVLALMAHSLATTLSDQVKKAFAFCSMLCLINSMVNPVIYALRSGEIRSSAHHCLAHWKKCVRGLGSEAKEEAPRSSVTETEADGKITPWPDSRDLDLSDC

Cannabinoid receptor 1 [2] = target: T2, Cannabinoid receptor 1 (Homo sapiens, UniProt P21554); assay: Displacement of [3H]CP,55-940 from recombinant human CB1 receptor expressed in HEK293 EBNA cell membranes after 90 mins by microbeta scintillation counting method
T2 sequence (P21554 whole entry): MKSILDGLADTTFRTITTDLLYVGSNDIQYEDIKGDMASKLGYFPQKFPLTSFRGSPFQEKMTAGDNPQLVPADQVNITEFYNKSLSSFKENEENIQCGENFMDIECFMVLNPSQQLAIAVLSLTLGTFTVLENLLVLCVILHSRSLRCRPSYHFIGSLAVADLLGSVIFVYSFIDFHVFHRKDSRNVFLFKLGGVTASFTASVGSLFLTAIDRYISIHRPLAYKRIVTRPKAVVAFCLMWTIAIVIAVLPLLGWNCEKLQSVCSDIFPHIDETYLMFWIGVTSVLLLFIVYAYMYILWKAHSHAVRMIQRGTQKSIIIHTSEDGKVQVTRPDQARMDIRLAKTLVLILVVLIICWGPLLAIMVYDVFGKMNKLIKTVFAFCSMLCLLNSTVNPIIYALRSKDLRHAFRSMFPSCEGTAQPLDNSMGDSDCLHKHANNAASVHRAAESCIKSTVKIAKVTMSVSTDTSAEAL

Cannabinoid receptor 1 [3] = target: T2, Cannabinoid receptor 1; assay: Displacement of [3H]CP,55-940 from recombinant human CB1 receptor expressed in HEK293 EBNA cell membranes at 40 uM after 90 mins by microbeta scintillation counting method relative to control
Method in brief: (§1)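 Competition binding with [³H]-CP55,940 on human CB₁R or CB₂R transfected into HEK293 EBNA cells; each compound screened once at 40 µM for percent displacement of radioligand.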

Cannabinoid receptor 2 [4] = target: T1, Cannabinoid receptor 2; assay: Displacement of [3H]CP,55-940 from recombinant human CB2 receptor expressed in HEK293 EBNA cell membranes at 40 uM after 90 mins by microbeta scintillation counting method relative to control; method in brief: as §1
Cannabinoid receptor 1 [5] = target: T2, Cannabinoid receptor 1; assay: Antagonist activity at human CB1 receptor expressed in CHO cell membranes assessed as reduction in GTPgammaS binding after 30 mins by microbeta counting method; assay type: functional, cell-based
Mus musculus [6] = assay: Analgesic effect in mouse assessed as elevation in latency response at 2.5 mg/kg measured after 5 mins by hot plate test; assay type: functional, organism-based
Method in brief: (§2)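 Hot-plate test in mice, read as latency to respond to the painful stimulus. Test agent at 2.5 mg/kg was given alone or with the cannabinoid agonist Δ9-THC at 5 mg/kg. […] 7-9 mice per group; means SEM; one-way ANOVA with Student-Newman-Keuls test.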

Mus musculus [7] = assay: Reversal of delta9-THC-induced analgesic effect in mouse assessed as reduction in delta9-THC-induced elevation in latency response at 2.5 mg/kg measured after 5 mins by hot plate test; assay type: organism-based; conditions: in vivo; method in brief: as §2
Mus musculus [8] = assay: Analgesic effect in mouse assessed as elevation in latency response at 1 mg/kg measured after 5 mins by hot plate test; assay type: functional, organism-based

| Ki (Cannabinoid receptor 2 [1]) | Ki (Cannabinoid receptor 1 [2]) | SMILES | inhibition (Cannabinoid receptor 1 [3]) | Ki (Cannabinoid receptor 2 [1]; read-out: Ki) | Ki (Cannabinoid receptor 1 [2]; read-out: Ki) | inhibition (Cannabinoid receptor 2 [4]) | IC50 (Cannabinoid receptor 1 [5]) | Activity (Mus musculus [6]) | Activity (Mus musculus [7]) | Activity (Mus musculus [8]) |
| --- | --- | --- | --- | --- | --- | --- | --- | --- | --- | --- |
| Nd(Insoluble) | Nd(Insoluble) | Cc1ccc(-c2cc(SNC3CCCCC3)nnc2-c2ccc(C)cc2)cc1 | – | – | – | – | – | – | – | – |
| – | – | Cc1ccc(-c2cc(S(=O)(=O)NC3CCCCCC3)nnc2-c2ccc(C)cc2)cc1 | > 70% | > 40000 nM | 800 nM | < 70% | – | – | – | – |
| – | – | Cc1ccc(-c2cc(SNCCN3CCOCC3)nnc2-c2ccc(C)cc2)cc1 | > 70% | > 40000 nM | – | < 70% | – | – | – | – |
| – | – | Cc1ccc(-c2cc(S(=O)(=O)NC3CC4CC(C3C)C4(C)C)nnc2-c2ccc(C)cc2)cc1 (centres undefined) | > 70% | > 40000 nM | 73.2 nM | < 70% | 550 nM | – | – | – |
| – | – | Cc1ccc(-c2cc(SNC3CCCC3)nnc2-c2ccc(C)cc2)cc1 | > 70% | > 40000 nM | 724 nM | < 70% | – | – | – | – |
| – | – | Cc1ccc(-c2cc(SNC3CC4CC(C3C)C4(C)C)nnc2-c2ccc(C)cc2)cc1 (centres undefined) | > 70% | > 40000 nM | 75.5 nM | < 70% | 182 nM | inactive | – | – |
| – | – | Cc1ccc(-c2cc(SNCC34CC5CC(CC(C5)C3)C4)nnc2-c2ccc(C)cc2)cc1 | > 70% | > 40000 nM | 857 nM | < 70% | – | – | – | – |
| – | – | Cc1ccc(-c2cc(S(=O)(=O)NC3CCCC3)nnc2-c2ccc(C)cc2)cc1 | > 70% | > 40000 nM | 1460 nM | < 70% | – | – | – | – |
| – | – | Cc1ccc(-c2cc(SNC3CCCCCC3)nnc2-c2ccc(C)cc2)cc1 | > 70% | > 40000 nM | 609 nM | < 70% | – | – | – | – |
| – | – | Cc1ccc(Cn2nc(-c3ccc(C)cc3)cc(S(=O)(=O)NC3CCCCCC3)c2=O)cc1 | > 70% | 2550 nM | 1190 nM | < 70% | – | – | Toxic | – |
| – | – | Cc1ccc(-c2cc(SNCC3CCC4CC3C4(C)C)nnc2-c2ccc(C)cc2)cc1 (centres undefined) | > 70% | > 40000 nM | 1250 nM | < 70% | – | – | – | – |
| – | – | Cc1ccc(-c2cc(S(=O)(=O)NCC3CCC4CC3C4(C)C)nnc2-c2ccc(C)cc2)cc1 (centres undefined) | > 70% | > 40000 nM | > 10000 nM | < 70% | – | – | – | – |
| – | – | Cc1ccc(-c2cc(SNC3CC(C)CCC3C(C)C)nnc2-c2ccc(C)cc2)cc1 (centres undefined) | > 70% | > 40000 nM | 708 nM | < 70% | – | – | – | – |
| – | – | Cc1ccc(-c2cc(SNC3C4(C)CCC(C4)C3(C)C)nnc2-c2ccc(C)cc2)cc1 (centres undefined) | > 70% | > 40000 nM | 247 nM | < 70% | – | – | – | – |
| – | – | Cc1ccc(-c2cc(S(=O)(=O)NC3CCCCC3)nnc2-c2ccc(C)cc2)cc1 | > 70% | > 40000 nM | 3600 nM | < 70% | – | – | – | – |
| – | – | Cc1ccc(-c2cc(SNC3CC4CCC3(C)C4(C)C)nnc2-c2ccc(C)cc2)cc1 (centres undefined) | > 70% | > 40000 nM | 44.6 nM | < 70% | 249 nM | – | – | – |
| – | – | Cc1c(C(=O)NN2CCCCC2)nn(-c2ccc(Cl)cc2Cl)c1-c1ccc(Cl)cc1 | – | – | – | – | – | – | – | inactive |
| – | – | Cc1ccc(-c2cc(S(=O)(=O)NC3CC4CCC3(C)C4(C)C)nnc2-c2ccc(C)cc2)cc1 (centres undefined) | > 70% | > 40000 nM | 1290 nM | < 70% | – | – | – | – |
| – | – | Cc1ccc(Cn2nc(-c3ccc(C)cc3)cc(SNC3CCCCCC3)c2=O)cc1 | inactive | > 40000 nM | > 40000 nM | inactive | – | – | – | – |
| – | – | Cc1ccc(-c2cc(S(=O)(=O)NC3CC(C)CCC3C(C)C)nnc2-c2ccc(C)cc2)cc1 (centres undefined) | > 70% | > 40000 nM | > 10000 nM | < 70% | – | – | – | – |
